Experiment [1] concerns KB. As to the kind of experiment: Antiproliferative activity against human KB cells after 72 hrs by SRB assay. It is filed as functional. An outline of the steps:
(§1)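 Cells fixed in situ with 10% TCA at time of drug addition as time-zero reference. Drug exposure 72 h after attachment, then 10% TCA fixation and 0.4% SRB in 1% HOAc for 10 min. Unbound dye washed off with 1% HOAc, bound dye dissolved in 10 mM trizma base, absorbance read at 515 nm. GI50 is the concentration halving net protein increase relative to control.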
(In SRB staining, fixed cells bind dye roughly in proportion to their protein.)

Experiment [2] has as its system DU-145. As to the kind of experiment: Antiproliferative activity against human DU145 cells after 72 hrs by SRB assay. Type of experiment: functional. Particulars: DU-145, 72 h. An outline of the steps: as §1
The nature of experiment [3]: Antiproliferative activity against human KBVIN cells after 72 hrs by SRB assay. It is filed as functional. An outline of the steps:
as §1

Experiment [4] relates to A549. As to the kind of experiment: Antiproliferative activity against human A549 cells after 72 hrs by SRB assay. Type of experiment: functional. Particulars: A549, 72 h. The essentials: as §1
Experiment [5] relates to A549. As to the kind of experiment: Induction of cell cycle arrest in human A549 cells assessed as S phase cells at 5 mg after 48 hrs by FACS-based flow cytometry (reference value: 66.74%). Type of experiment: functional. (A flow cytometer gives signals particle by particle.)
The test system of experiment [6] is A549. Briefly: Induction of apoptosis in human A549 cells after 48 hrs by DNA fluorochrome Hoechst-staining based fluorescence microscopy. It is filed as functional, cell-based. An outline of the steps: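 A549 seeded at 5 × 10^3 cells/well, treated at 0, 1, 5 and 10 µg/mL for 48 h. Monolayer fixed and stained with Hoechst 33258 for 20 min, washed with PBS, examined by fluorescence microscopy. Cells with condensed or fragmented, brightly stained nuclei scored apoptotic. Three independent experiments.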

For experiment [7], the system named is A549. Briefly: Induction of cell cycle arrest in human A549 cells assessed as G0/G1 phase cells at 1 mg after 48 hrs by FACS-based flow cytometry (reference value: 26.9%). It is filed as functional.
For experiment [8], the system named is A549. Briefly: Induction of cell cycle arrest in human A549 cells assessed as S phase cells at 10 mg after 48 hrs by FACS-based flow cytometry (reference value: 66.74%). It is filed as functional.
Experiment [9] relates to A549. Briefly: Induction of cell cycle arrest in human A549 cells assessed as G0/G1 phase cells at 5 mg after 48 hrs by FACS-based flow cytometry (reference value: 26.9%). Type of experiment: functional.
Experiment [10] has as its system A549. As to the kind of experiment: Induction of cell cycle arrest in human A549 cells assessed as S phase cells at 1 mg after 48 hrs by FACS-based flow cytometry (reference value: 66.74%). It is filed as functional.
Experiment [11] has as its system A549. Briefly: Induction of cell cycle arrest in human A549 cells assessed as G2/M phase cells at 5 mg after 48 hrs by FACS-based flow cytometry (reference value: 6.36%). It is filed as functional.
The test system of experiment [12] is A549. Briefly: Induction of cell cycle arrest in human A549 cells assessed as G2/M phase cells at 10 mg after 48 hrs by FACS-based flow cytometry (reference value: 6.36%). Type of experiment: functional.
The test system of experiment [13] is A549. As to the kind of experiment: Antiproliferative activity against human A549 cells after 48 hrs by MTT assay. Type of experiment: functional, cell-based. An outline of the steps:
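A549 seeded at 5 × 10^3 cells/well. Exposed to 0.06, 0.23, 0.94, 3.75, 15 or 60 μg/mL for 48 h, then medium replaced. MTT (5 mg/mL solution) added for 4 h at 37 °C, formazan dissolved in DMSO, absorbance at 570 nm. Viability expressed as % of untreated cells. Mean ± SD of three independent experiments.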

Experiment [14] concerns A549. As to the kind of experiment: Induction of cell cycle arrest in human A549 cells assessed as G0/G1 phase cells at 10 mg after 48 hrs by FACS-based flow cytometry (reference value: 26.9%). It is filed as functional.
Experiment [15] relates to A549. As to the kind of experiment: Induction of cell cycle arrest in human A549 cells assessed as G2/M phase cells at 1 mg after 48 hrs by FACS-based flow cytometry (reference value: 6.36%). Type of experiment: functional.

Some results are limits rather than exact numbers.

36 molecules from ChEMBL document CHEMBL1944560, “Antitumor agents 292. Design, synthesis and pharmacological study of S- and O-substituted 7-mercapto- or hydroxy-coumarins and chromones as potent cytotoxic agents” (2012) can be followed below.

Usually GI50 stands for the concentration giving 50% growth inhibition. A higher GI50 goes with less potent growth inhibition.

Regarding `CCc1cc(=O)c2ccc(OC(C)C)c(CBr)c2o1`, the GI50 in experiment [1], in experiment [2], in experiment [3] and in [4] was over 30.8 µM each time.
As for `CCc1oc2c(C)c(OCc3ccccc3)ccc2c(=O)c1Br`, the GI50 in [1], in experiment [2], in experiment [3] and in experiment [4] was over 26.8 µM in each case.
As for `CC(C)Oc1ccc2c(=O)cc(C(C)Br)oc2c1CBr` (stereo not given), the GI50 in experiment [1] is 12.8 µM; in experiment [2], 15.5 µM; in experiment [3] it was 11.4 µM; in experiment [4] it was 12.8 µM.
In the case of `Cc1cc(=O)oc2cc(SCc3cccc(C(F)(F)F)c3)ccc12`, the GI50 in [1], in [2], in experiment [3] and in [4] was over 28.5 µM throughout.
Turning to `COc1ccc2c(=O)cc(C(C)Br)oc2c1CBr` (stereo not given), the GI50 in [1] was 15.1 µM; in experiment [2], over 26.6 µM; in experiment [3], 17 µM; in experiment [4], over 26.6 µM.
For the molecule `COc1ccc(Br)c(CSc2ccc3c(C)cc(=O)oc3c2)c1`, the GI50 is 16 µM in experiment [1], over 25.6 µM in experiment [2], over 25.6 µM in experiment [3] and 15.3 µM in [4].
Consider `CCc1cc(=O)c2ccc(OCc3cccc(C(F)(F)F)c3)c(C)c2o1`, for which the GI50 in experiment [1], in experiment [2], in [3] and in experiment [4] was over 27.6 µM each time.
Turning to `Cc1cc(=O)oc2cc(SCc3ccncc3)ccc12`, the GI50 in [1], in experiment [2], in experiment [3] and in experiment [4] was over 35.3 µM in each case.
On to `CCc1cc(=O)c2ccc(Sc3cccc(Cl)[n+]3[O-])cc2o1`, for which the GI50 in experiment [1], in [2], in experiment [3] and in [4] was over 30 µM each time.
As to `CCc1cc(=O)c2ccc(OCc3cccc(C)c3)c(C)c2o1`, the GI50 in [1] came to 28.6 µM; in experiment [2], 24.1 µM; in [3], 24.9 µM; in experiment [4], 24.9 µM.
As to `Cc1cc(=O)oc2cc(SCc3ccccn3)ccc12`, the GI50 in experiment [1], in [2], in experiment [3] and in experiment [4] was over 35.3 µM each time.
With `CCc1oc2c(C)c(OCc3cccc(C(F)(F)F)c3)ccc2c(=O)c1Br`, the GI50 in experiment [1], in experiment [2], in experiment [3] and in experiment [4] was over 22.7 µM each time.
As for `Cc1cccc(CSc2ccc3c(C)cc(=O)oc3c2)c1`, the GI50 in experiment [1], in experiment [2], in experiment [3] and in experiment [4] was over 33.7 µM in each case.
Regarding `CCc1oc2c(C)c(OC(C)C)ccc2c(=O)c1Br`, the GI50 in experiment [1] is 22.6 µM; in [2], over 30.8 µM; in experiment [3], 5.84 µM; in experiment [4] it was over 30.8 µM.
`CCc1cc(=O)c2ccc(Sc3cccc(Cl)n3)cc2o1`: the GI50 in experiment [1], in experiment [2], in experiment [3] and in [4] was over 31.5 µM in each case.
For the molecule `CCOc1ccc2c(=O)cc(CC)oc2c1CBr`, the GI50 in experiment [1], in [2], in [3] and in experiment [4] was over 32.1 µM throughout.
Consider `Cc1cc(=O)oc2cc(Sc3cccc(Cl)[n+]3[O-])ccc12`, for which the GI50 in experiment [1] was over 31.3 µM; in experiment [2] it was over 31.3 µM; in experiment [3], 24.5 µM; in experiment [4], over 31.3 µM.
For the molecule `CC(C)COc1ccc2c(=O)cc(C(C)Br)oc2c1CBr` (stereo not given), the GI50 in experiment [1] is 10.9 µM; in experiment [2], 10.5 µM; in [3] it was 9.45 µM; in experiment [4], 8.71 µM.
Turning to `Cc1cc(=O)oc2cc(SC3CCOC3=O)ccc12` (stereo not given), the GI50 in experiment [1], in [2], in experiment [3] and in experiment [4] was over 36.2 µM throughout.
On to `CCOc1ccc2c(=O)cc(C(C)Br)oc2c1CBr` (stereo not given), for which the GI50 worked out at 15.6 µM in [1], 20.9 µM in experiment [2], 12.8 µM in [3] and 19.8 µM in experiment [4].
Regarding `Cc1cc(=O)oc2cc(Sc3cccc(Cl)n3)ccc12`, the Activity in experiment [5] is 10.36%; in experiment [6] it was “Dose-dependent effect”; in experiment [7] it was 5.02%; in [8], 16.03%; in experiment [9] it was 0.67%; in [10] it was 11.4%. Besides, the Activity in experiment [11] is 88.98%; in experiment [12] it was 83.86%; in experiment [13], “Dose-dependent effect”; in experiment [14], 0.12%; in experiment [15] it was 83.58%. The GI50 turned out to be 0.92 µM in experiment [1], 1.15 µM in experiment [2], 0.92 µM in experiment [3] and 2.11 µM in experiment [4].
As for `COc1cc(CSc2ccc3c(C)cc(=O)oc3c2)cc(OC)c1`, the GI50 in experiment [1], in experiment [2], in experiment [3] and in experiment [4] was over 29.2 µM throughout.
`CCc1cc(=O)c2ccc(Sc3cccc(Cl)n3)c(C)c2o1`: the GI50 in [1] was over 30.1 µM; in experiment [2], over 30.1 µM; in experiment [3], 23.9 µM; in [4] it was over 30.1 µM.
For `Cc1cc(=O)oc2cc(SCc3cccc(C#N)c3)ccc12`, the GI50 in experiment [1], in experiment [2], in experiment [3] and in experiment [4] was over 32.5 µM each time.
In the case of `Cc1cc(=O)oc2cc(SCc3cccc(OC(F)(F)F)c3)ccc12`, the 50% growth inhibitory concentration (GI50) in experiment [1] turned out to be 14.8 µM; in experiment [2] it was 15.5 µM; in experiment [3] it was 15.3 µM; in experiment [4] it was 17.4 µM.
With `COC(=O)c1cccc(CSc2ccc3c(C)cc(=O)oc3c2)c1`, the GI50 amounted to 2.06 µM in experiment [1], 14.1 µM in experiment [2], 5.41 µM in [3] and 7.7 µM in [4].
Take `CCc1cc(=O)c2ccc(Sc3cccc(Cl)[n+]3[O-])c(C)c2o1`: the GI50 in experiment [1], in experiment [2], in [3] and in [4] was over 28.8 µM each time.
Turning to `COc1cccc(CSc2ccc3c(C)cc(=O)oc3c2)c1`, the GI50 in experiment [1], in experiment [2], in [3] and in experiment [4] was over 32 µM in each case.
In the case of `COc1cc(CSc2ccc3c(C)cc(=O)oc3c2)c([N+](=O)[O-])cc1OC`, the GI50 in experiment [1], in experiment [2], in experiment [3] and in [4] was over 25.8 µM each time.
`CCc1cc(=O)c2ccc(OC)c(CBr)c2o1`: the GI50 in [1], in experiment [2], in experiment [3] and in [4] was over 33.6 µM each time.
With `CCc1cc(=O)c2ccc(OCC(C)C)c(CBr)c2o1`, the GI50 in experiment [1], in experiment [2], in experiment [3] and in [4] was over 29.5 µM in each case.
Regarding `Cc1cc(=O)oc2cc(SCc3cccnc3)ccc12`, the GI50 in [1], in experiment [2], in experiment [3] and in experiment [4] was over 35.3 µM each time.
Regarding `CCc1cc(=O)c2ccc(OCc3ccccc3)c(C)c2o1`, the GI50 in experiment [1] was over 34 µM; in experiment [2], 27.7 µM; in experiment [3], 24.8 µM; in [4] it was over 34 µM.
Consider `CCc1cc(=O)c2ccc(OCc3cccc(C#N)c3)c(C)c2o1`, for which the GI50 in [1], in [2], in [3] and in [4] was over 31.3 µM each time.
As for `CC(=O)O[C@H]1C(=O)[C@@]2(C)[C@H]([C@H](OC(=O)c3ccccc3)[C@]3(O)C[C@H](OC(=O)[C@H](O)[C@@H](NC(=O)c4ccccc4)c4ccccc4)C(C)=C1C3(C)C)[C@]1(OC(C)=O)CO[C@@H]1C[C@@H]2O` [PACLITAXEL], the GI50 in [1] is 0.00412 µM; in experiment [2] it was 0.00386 µM; in experiment [3] it was over 1 µM; in experiment [4], 0.00546 µM.
Turning to `CCc1oc2c(C)c(OC)ccc2c(=O)c1Br`, the GI50 in experiment [1] is over 33.6 µM; in experiment [2], over 33.6 µM; in [3] it was 23.2 µM; in [4], over 33.6 µM.
